Measurements from ChEMBL document CHEMBL1153870, “Synthesis of glycose carbamides and evaluation of the induction of erythroid differentiation of human erythroleukemic K562 cells” (Eur J Med Chem, 2009).

What was measured:
[1] = system: K562; test: Antiproliferative activity against human K562 cells; format: functional, cell-based
Procedure, shortened: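 K562 cells were seeded at 30,000 cells/mL in medium with 10% FBS, penicillin and streptomycin. They were cultured with or without test compounds at the indicated concentrations. Cell number per mL was counted with a Coulter counter on different days after culture set-up.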

[2] = system: K562; test: Induction of erythroid differentiation in human K562 cells assessed as benzidine-positive cells after 6 days; format: functional; design: concentration or dose not given beside the values
Procedure, shortened: (§1)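 K562 cells were seeded at 30,000 cells/mL in medium with 10% FBS and antibiotics, then exposed to compounds at the indicated concentrations for a 6-day induction period. Hemoglobin-containing cells were scored by benzidine staining and expressed as % benzidine-positive cells. Values are mean ± SD of three independent experiments.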

[3] = system: K562; test: Induction of erythroid differentiation in human K562 cells assessed as benzidine-positive cells at 20 mM after 6 days; format: functional; procedure, shortened: as §1
[4] = system: K562; test: Induction of erythroid differentiation in human K562 cells assessed as benzidine-positive cells at 0.5 mM after 6 days; format: functional; procedure, shortened: as §1
[5] = system: K562; test: Induction of erythroid differentiation in human K562 cells assessed as benzidine-positive cells at 0.75 mM after 6 days; format: functional
Procedure, shortened: (§2)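 Erythroid induction was measured with compound combined with a sub-optimal concentration of ara-C. K562 cells were seeded at 30,000 cells/mL in medium with 10% FBS and antibiotics and co-treated for 6 days. Read-out was % benzidine-positive (hemoglobin-containing) cells, given as mean ± SD of three independent experiments.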

[6] = system: K562; test: Induction of erythroid differentiation in human K562 cells assessed as benzidine-positive cells at 8 mM after 6 days; format: functional; procedure, shortened: as §2
[7] = system: K562; test: Induction of erythroid differentiation in human K562 cells assessed as benzidine-positive cells at 5 mM after 6 days; format: functional; procedure, shortened: as §1
[8] = system: K562; test: Induction of erythroid differentiation in human K562 cells assessed as benzidine-positive cells at 0.1 mM after 6 days; format: functional; procedure, shortened: as §1
[9] = system: K562; test: Induction of erythroid differentiation in human K562 cells assessed as benzidine-positive cells at 1 mM after 6 days; format: functional; procedure, shortened: as §1
[10] = system: K562; test: Induction of erythroid differentiation in human K562 cells assessed as benzidine-positive cells at 500 mM after 6 days; format: functional; details: in the assay text read “500 nM” for “500 mM”; procedure, shortened: as §1

Row | IC50 [1] [mM] | Compound | Activity [2] [%] | also measured
1 | 20 | CC1(C)O[C@H]2O[C@H]([C@H](O)CO)[C@@H](NC(=O)C(C)(C)C)[C@H]2O1 | 25 | Activity [3]: 40%
2 | 0.1 | CCCC(=O)NC[C@H]1O[C@H](OC)[C@H](O)[C@H]2OC(C)(C)O[C@H]21 | 18 | –
3 | 20 | CCCC(=O)N[C@H]1[C@H]2OC(C)(C)O[C@H]2O[C@@H]1[C@H](O)CO | 20 | Activity [3]: 40%
4 | 5 | CC(C)CC(=O)N[C@@H]1[C@H]2OC(C)(C)O[C@H]2O[C@@H]1[C@H](O)CO | 25 | –
5 | – | COc1ccc(OC)c(CC(=O)N[C@H]2[C@H]3OC(C)(C)O[C@H]3O[C@@H]2[C@H]2COC(C)(C)O2)c1 | – | Activity [4]: 50%
6 | 7.5 | CCC(=O)N[C@H]1[C@H]2OC(C)(C)O[C@H]2O[C@@H]1[C@H]1COC(C)(C)O1 | 19 | –
7 | – | CC1(C)O[C@H]2O[C@H]([C@H]3COC(C)(C)O3)[C@@H](NC(=O)CCc3ccccc3)[C@H]2O1 | – | Activity [5]: 49%
8 | 5 | CC(C)(C)CC(=O)N[C@@H]1[C@H]2OC(C)(C)O[C@H]2O[C@@H]1[C@H](O)CO | 15 | –
9 | 0.0001 | CO[C@H](C(=O)[C@@H](O)[C@@H](C)O)[C@@H]1Cc2cc3cc(O[C@H]4C[C@@H](O[C@@H]5C[C@@H](O)[C@H](O)[C@@H](C)O5)[C@H](O)[C@@H](C)O4)c(C)c(O)c3c(O)c2C(=O)[C@H]1O[C@H]1C[C@@H](O[C@@H]2C[C@@H](O)[C@@H](O[C@@H]3C[C@](C)(O)[C@H](O)[C@@H](C)O3)[C@@H](C)O2)[C@H](O)[C@@H](C)O1 [PLICAMYCIN] | 86 | –
10 | 1 | CO[C@H]1C[C@@H]2CC[C@@H](C)[C@@](O)(O2)C(=O)C(=O)N2CCCC[C@H]2C(=O)O[C@H]([C@H](C)C[C@@H]2CC[C@@H](O)[C@H](OC)C2)CC(=O)[C@H](C)/C=C(\C)[C@@H](O)[C@@H](OC)C(=O)[C@H](C)C[C@H](C)/C=C/C=C/C=C/1C [SIROLIMUS] | 75.5 | –
11 | 1 | CC1(C)O[C@H]2O[C@H]([C@H]3COC(C)(C)O3)[C@@H](NC(=O)C3CCCC3)[C@H]2O1 | 21 | –
12 | – | CC(C)C(=O)N[C@H]1[C@H]2OC(C)(C)O[C@H]2O[C@@H]1[C@H](O)CO | – | Activity [6]: 66%
13 | 0.5 | CC#CC(=O)N[C@@H]1[C@H]2OC(C)(C)O[C@H]2O[C@@H]1[C@H]1COC(C)(C)O1 | 19 | –
14 | – | CC1(C)O[C@H]2O[C@H]([C@H](O)CO)[C@H](NC(=O)C(C)(C)C)[C@H]2O1 | – | Activity [7]: 68%
15 | 30 | CCC(=O)N[C@@H]1[C@H]2OC(C)(C)O[C@H]2O[C@@H]1[C@H](O)CO | 20 | –
16 | – | CC1(C)O[C@H]2O[C@H]([C@H](O)CO)[C@@H](NC(=O)c3ccc(-c4ccccc4)cc3)[C@H]2O1 | – | Activity [8]: 33%
17 | – | COc1cccc(CC(=O)N[C@H]2[C@H]3OC(C)(C)O[C@H]3O[C@@H]2[C@H]2COC(C)(C)O2)c1 | – | Activity [9]: 43%
18 | 2.5 | COc1ccc(C(=O)N[C@H]2[C@H]3OC(C)(C)O[C@H]3O[C@@H]2[C@H](O)CO)cc1 | 24 | –
19 | 0.25 | CO[C@@H]1O[C@H](CNC(=O)C2CC2)[C@@H]2OC(C)(C)O[C@@H]2[C@H]1O | 27 | –
20 | 0.5 | CCCC(=O)N[C@@H]1[C@H]2OC(C)(C)O[C@H]2O[C@@H]1[C@H](O)CO | 20 | Activity [4]: 35%
21 | 5 | CCCCC(=O)N[C@@H]1[C@H]2OC(C)(C)O[C@H]2O[C@@H]1[C@H](O)CO | 18 | –
22 | 2 | CCCC(=O)O [BUTYRIC ACID] | 32.5 | –
23 | 10 | CCCCCC(=O)N[C@@H]1[C@H]2OC(C)(C)O[C@H]2O[C@@H]1[C@H](O)CO | 28 | –
24 | – | Nc1ccn([C@@H]2O[C@H](CO)[C@@H](O)[C@@H]2O)c(=O)n1 [CYTARABINE] | 78 | Activity [10]: 22%
